Test results reported in publication PMC8317634 (Journal of the Endocrine Society, 2021).

Columns and labels:
[1] = tested on: individuals with obesity and hypertension; test: 8 weeks treatment, fasting plasma before and after; assay type: in vivo, human; conditions: amlodipine 10 mg once a day, n = 7, control group
Procedure, shortened: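 Multicentre, randomized, double-blinded study in adults with hypertension and obesity. Participants received amlodipine 10 mg once daily (n = 7) or sacubitril/valsartan 194 mg/206 mg once daily (n = 7) for 8 weeks. Plasma was sampled after an overnight fast before and after treatment. Glucagon was measured by validated 2-site enzyme immunoassay and L-amino acids by a commercial kit.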

NEP activity = molecular target: T1, NEP activity (Mus musculus, UniProt Q61391); test: Inhibition of NEP activity in mice by oral sacubitril; assay type: in vivo; conditions: sacubitril 0.7 nmol/g BW, oral gavage; data not shown
T1 sequence (Q61391 1-750): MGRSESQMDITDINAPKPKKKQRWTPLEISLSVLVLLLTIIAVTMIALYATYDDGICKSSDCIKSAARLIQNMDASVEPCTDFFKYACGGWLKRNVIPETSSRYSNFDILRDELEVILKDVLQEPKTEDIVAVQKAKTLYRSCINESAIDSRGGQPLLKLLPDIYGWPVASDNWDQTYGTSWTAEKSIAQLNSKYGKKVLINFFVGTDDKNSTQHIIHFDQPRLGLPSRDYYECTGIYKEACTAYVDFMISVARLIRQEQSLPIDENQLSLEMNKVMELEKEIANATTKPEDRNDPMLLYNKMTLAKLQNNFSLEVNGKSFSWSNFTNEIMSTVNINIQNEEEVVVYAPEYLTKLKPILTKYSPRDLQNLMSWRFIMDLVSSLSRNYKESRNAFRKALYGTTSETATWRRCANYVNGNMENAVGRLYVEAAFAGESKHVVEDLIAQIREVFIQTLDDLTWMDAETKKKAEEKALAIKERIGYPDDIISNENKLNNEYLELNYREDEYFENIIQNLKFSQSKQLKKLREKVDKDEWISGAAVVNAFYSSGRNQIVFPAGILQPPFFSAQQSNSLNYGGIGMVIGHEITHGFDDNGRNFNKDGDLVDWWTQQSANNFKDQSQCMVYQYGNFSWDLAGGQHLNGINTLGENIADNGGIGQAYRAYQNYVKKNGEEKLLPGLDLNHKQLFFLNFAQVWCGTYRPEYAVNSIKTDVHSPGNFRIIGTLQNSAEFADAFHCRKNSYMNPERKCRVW

female C57BL/6JRj mice [2] = test: Oral amino acid challenge in female mice treated with sacubitril, GRA or Ex9-39; assay type: in vivo; conditions: AAs 34 mg oral
Procedure, shortened: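 Female C57BL/6JRj mice (n = 7-10) were fasted 3 h. They were pretreated with GRA vehicle or GRA (100 mg/kg oral) at –180 min, or Ex9-39 (100 µg i.p.) at –15 min. Sacubitril (oral gavage) or PBS/0.7% DMSO was given at –30 min. An amino-acid mixture (34 mg, oral gavage) followed at 0 min. Blood glucose was measured from tail bleeds by handheld glucometer at 0, 10, 15, 30, 60 and 180 min.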

[3] = tested on: GLP-1R^–/– mice and GLP-1R^+/+ mice; assay type: in vivo; conditions: sacubitril at -30 min, AAs 34 mg oral
male C57BL/6JRj mice = test: Oral amino acid challenge in male mice treated with sacubitril; assay type: in vivo; conditions: AA challenge, n = 6
Procedure, shortened: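 Male C57BL/6JRj mice (~22 g) were acclimatized for at least 1 week. At –30 min they received sacubitril (0.7 nmol/g BW; DMSO stock diluted in PBS) or vehicle (PBS, 0.7% DMSO) by oral gavage. Amino acids (34 mg, Vamin solution) were gavaged at 0 min. Tail blood was sampled at 0, 10, 15, 30, 60 and 180 min for glucometer glucose and EDTA plasma. Plasma glucagon was measured by two-site enzyme immunoassay; L-amino acids and urea by kits.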

female C57BL/6JRj mice [4] = test: Female mice given water instead of amino acids; assay type: in vivo; conditions: sacubitril coadministered with vehicle, GRA or Ex9-39 vs these alone; n = 3
Procedure, shortened: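 Female C57BL/6JRj mice were fasted 3 h with free water. They received GRA (100 mg/kg, oral gavage suspension) or its vehicle at –180 min, or Ex9-39 (100 µg i.p.) at –15 min. Sacubitril (0.7 nmol/g BW, oral gavage; DMSO diluted in PBS) or PBS/0.7% DMSO was given at –30 min, then water at 0 min. Retrobulbar blood was taken at 0–180 min for plasma glucagon by 2-site enzyme immunoassay.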

[5] = used to correct the oral dose; species and source not given; cited from earlier work
recombinant NEP = test: ANP degradation by recombinant NEP; assay type: biochemical; conditions: MALDI-TOF
healthy young men = test: Single dose of sacubitril/valsartan; assay type: in vivo, human; conditions: valsartan alone 206 mg; n = 3
Procedure, shortened: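 Healthy men meeting the crossover-trial inclusion criteria (n = 3) received valsartan 206 mg 30 min before a solid mixed meal (42 g carbohydrate, 25 g fat, 26 g protein), or the meal alone, on separate occasions. Blood was drawn at –60, –15, 0, 30, 45, 90 and 180 min. Plasma glucagon was measured by validated 2-site enzyme immunoassay, and the postprandial response was expressed as incremental AUC.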

In the case of CCOC(=O)C1=C(COCCN)NC(C)=C(C(=O)OC)C1c1ccccc1Cl (centres unmarked) [amlodipine], the “plasma concentrations of glucose, glucagon, or AAs, after vs before” value [1] is reported as “no significant changes”.
With CCOC(=O)[C@H](C)C[C@@H](Cc1ccc(-c2ccccc2)cc1)NC(=O)CCC(=O)O [sacubitril] the “inhibition of NEP activity in mice” value (NEP activity) was ~ 60%, the “plasma concentrations of glucagon, coadministration with Ex9-39 vs Ex9-39 alone” value (female C57BL/6JRj mice [2]; sacubitril 0.7 nmol/g BW + Ex9-39 100 µg) was “increased plasma concentrations of glucagon more” and the “plasma concentrations of amino acids vs vehicle” value (female C57BL/6JRj mice [2]; sacubitril 0.7 nmol/g BW oral) was “no effect on plasma concentrations of amino acids”. For the same molecule, the “blood glucose concentrations in response to an AA challenge” value (female C57BL/6JRj mice [2]; sacubitril 0.7 nmol/g BW oral, vs vehicle) was “no significant increase”, the “plasma AA iAUC in GLP-1^–/– mice” value ([3]; mean ± SD, vehicle 255 ± 118, P = .05) was 376 ± 67 and the “augmenting effect on AA-stimulated glucagon levels in GLP-1R^+/+ mice” value ([3]; time point 15 minutes, P = .02) was “apparent only in littermate controls”. For the same molecule, the “glucagon response to AAs in GLP-1R^–/– mice” value ([3]; vs vehicle) was “did not, however, increase the glucagon response to AAs”, the “blood glucose concentrations in response to an AA challenge in GLP-1R^–/– mice” value ([3]; vs vehicle, P = .03) was “increased blood glucose concentrations” and the “blood glucose or plasma concentrations of AAs, male mice” value (male C57BL/6JRj mice) was “without altering blood glucose or plasma concentrations of AAs”. The “plasma concentrations of glucagon, male mice” value (male C57BL/6JRj mice) was “increased plasma concentrations of glucagon”, the “plasma concentrations of urea, male mice” value (male C57BL/6JRj mice) was “did not increase plasma concentrations of urea” and the “plasma concentrations of glucagon, water instead of AAs” value (female C57BL/6JRj mice [4]) was “increased numerically”. The bioavailability [5] was 60%.
With C[C@H](C[C@@H](Cc1ccc(-c2ccccc2)cc1)NC(=O)CCC(=O)O)C(=O)O [sacubitrilat] the “effect on NEP-induced ANP cleavage” value (recombinant NEP; sacubitrilat added) was “prevented by the addition of sacubitrilat”.
For CCCCC(=O)N(Cc1ccc(-c2ccccc2-c2nnn[nH]2)cc1)[C@H](C(=O)O)C(C)C [valsartan], the “effect on postprandial plasma concentrations of glucagon vs control” value (healthy young men) was “no effect”.
For atrial natriuretic peptide [ANP], the “degradation of ANP by NEP” value (recombinant NEP; positive control, recombinant NEP, Supplementary Fig. 2A and 2B) was “NEP cleavage resulted in the formation of a known substrate (m/z 2585)”.
